From ChEMBL document CHEMBL1764996, “Synthesis and separation of the enantiomers of the neuropeptide S receptor antagonist (9R/S)-3-oxo-1,1-diphenyl-tetrahydro-oxazolo[3,4-a]pyrazine-7-carboxylic acid 4-fluoro-benzylamide (SHA 68)” (J Med Chem, 2011)
One block for each molecule: values may come before it. The source made the active and inactive calls. The calls are words filed in the database; no cut-off is given here.

Assays:
Assay type in all cases: functional, cell-based
[1] = target: T1, Neuropeptide S receptor (Mus musculus) (UniProt Q8BZP8); test: Agonist activity at mouse NPSR expressed in HEK293 cells assessed as induction of calcium mobilization at up to 10 uM after 30 mins
T1 sequence (whole entry): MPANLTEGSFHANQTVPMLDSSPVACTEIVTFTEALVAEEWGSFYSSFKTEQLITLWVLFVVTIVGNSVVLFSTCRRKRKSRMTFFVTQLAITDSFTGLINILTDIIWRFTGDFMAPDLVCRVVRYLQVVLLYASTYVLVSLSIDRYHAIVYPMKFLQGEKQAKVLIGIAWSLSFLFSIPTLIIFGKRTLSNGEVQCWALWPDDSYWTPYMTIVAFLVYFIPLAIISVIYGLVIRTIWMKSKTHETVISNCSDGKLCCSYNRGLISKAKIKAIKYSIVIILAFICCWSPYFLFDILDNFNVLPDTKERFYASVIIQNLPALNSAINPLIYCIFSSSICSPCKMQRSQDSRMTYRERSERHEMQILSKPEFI
Summary of the method: (§1)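 HEK293 lines stably expressing human NPSR Ile107 or murine NPSR were grown in DMEM with 10% FBS, 2 mM L-glutamine and hygromycin B (100 mg/L) at 37 °C, 5% CO2. Cells were plated on poly-D-lysine wells and loaded with Fluo-4 AM (3 µM), probenecid 2.5 mM and 0.01% pluronic for 30 min at 37 °C. They were then read in HBSS/20 mM HEPES with probenecid and Brilliant Black on a FlexStation at 37 °C. Peak fluorescence change was taken as % baseline and fitted logistically for potency and maximal effect. Data are mean ± sem, n≥4 in duplicate.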

[2] = target: T2, Neuropeptide S receptor (Homo sapiens) (UniProt Q6W5P4); test: (§2) Agonist activity at human NPSR Asn107 expressed in HEK293 cells assessed as induction of calcium mobilization after 30 mins
T2 sequence (whole entry): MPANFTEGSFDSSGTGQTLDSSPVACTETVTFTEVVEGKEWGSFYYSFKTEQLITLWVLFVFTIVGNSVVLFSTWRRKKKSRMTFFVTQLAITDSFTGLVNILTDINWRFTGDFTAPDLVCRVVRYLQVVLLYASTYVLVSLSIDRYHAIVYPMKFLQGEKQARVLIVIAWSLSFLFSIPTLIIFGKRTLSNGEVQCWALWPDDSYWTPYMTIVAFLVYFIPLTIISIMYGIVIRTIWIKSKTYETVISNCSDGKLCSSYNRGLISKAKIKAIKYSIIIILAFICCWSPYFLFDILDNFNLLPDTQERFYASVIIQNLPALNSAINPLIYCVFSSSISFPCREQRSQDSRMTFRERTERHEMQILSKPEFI
Summary of the method: (§3)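 HEK293 cells stably expressing human NPSR Asn107 were kept in DMEM with 10% FBS, 2 mM glutamine and zeocin (100 mg/L) at 37 °C, 5% CO2. Cells were seeded on poly-D-lysine plates and loaded next day with 3 µM Fluo-4 AM, 2.5 mM probenecid and 0.01% pluronic acid for 30 min at 37 °C. Assay buffer was HBSS with 20 mM HEPES, 2.5 mM probenecid and 500 µM Brilliant Black. Fluorescence was read on a FlexStation at 37 °C. Response was the maximal fluorescence change as % of baseline. Potency and maximal effect came from nonlinear regression, with mean ± sem of ≥4 experiments in duplicate.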

Neuropeptide S receptor [3] = target: T3, Neuropeptide S receptor (Homo sapiens, UniProt Q6W5P4); test: as §2; summary of the method: as §3
[4] = target: T2, Neuropeptide S receptor (Homo sapiens); test: Agonist activity at human NPSR Ile107 expressed in HEK293 cells assessed as induction of calcium mobilization after 30 mins relative to control; summary of the method: as §1
[5] = target: T2, Neuropeptide S receptor (Homo sapiens); test: Agonist activity at human NPSR Asn107 expressed in HEK293 cells assessed as induction of calcium mobilization after 30 mins relative to control; summary of the method: as §3
[6] = target: T2, Neuropeptide S receptor (Homo sapiens); test: (§4) Agonist activity at human NPSR Ile107 expressed in HEK293 cells assessed as induction of calcium mobilization after 30 mins; summary of the method: as §1
Neuropeptide S receptor [7] = target: T3, Neuropeptide S receptor; test: as §4; summary of the method: as §1
[8] = target: T1, Neuropeptide S receptor (Mus musculus); test: Agonist activity at mouse NPSR expressed in HEK293 cells assessed as induction of calcium mobilization after 30 mins relative to control; summary of the method: as §1
Neuropeptide S receptor [9] = target: T4, Neuropeptide S receptor (Mus musculus, UniProt Q8BZP8); test: (§5) Agonist activity at mouse NPSR expressed in HEK293 cells assessed as induction of calcium mobilization after 30 mins; summary of the method: as §1
T4 sequence (Q8BZP8 whole entry): T1 sequence (whole entry)

[10] = target: T1, Neuropeptide S receptor (Mus musculus); test: as §5; summary of the method: as §1

Molecule: O=C(NCc1ccc(F)cc1)N1CCN2C(=O)OC(c3ccccc3)(c3ccccc3)C2C1 (single isomer, unassigned)
Activity [1]: inactive

Molecule: H-SFRNGVGSGAKKTSFRRAKQ-OH
Emax [8]: 250%
EC50 (Neuropeptide S receptor [9]): 1.07 nM
Activity [10]: Dose-dependent effect

Molecule: O=C(NCc1ccc(F)cc1)N1CCN2C(=O)OC(c3ccccc3)(c3ccccc3)[C@@H]2C1
Activity [1]: inactive

Now from value to molecule:

Activity [1]: inactive
Molecule: O=C(NCc1ccc(F)cc1)N1CCN2C(=O)OC(c3ccccc3)(c3ccccc3)[C@H]2C1

Activity [2]: Dose-dependent effect
pEC50 (Neuropeptide S receptor [3]): 9.07
Emax [4]: 333%
Emax [5]: 316%
Activity [6]: Dose-dependent effect
pEC50 (Neuropeptide S receptor [7]): 9.17
Molecule: H-SFRNGVGTGMKKTSFQRAKS-OH [NEUROPEPTIDE S]
